# Results from PubChem BioAssay.
# The source made the active and inactive calls.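 Rule for the calls, unless noted: active = GFP response above 150% of the DMSO level; inconclusive = fewer than 70 events counted for a yeast strain; inactive = the rest.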
# How the values were obtained:
# [1] = RPL19A-GFP modulators, yeast TOR pathway, confirmation, cell-based, S. cerevisiae, flow cytometry, cherry picks, mother/daughter gates (AID 2270;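 active = GFP response below 50% of the DMSO control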); details: S. cerevisiae RPL19A-GFP strain, 3 h, at 10 µM, stronger effect = lower value, 100 = same GFP as DMSO wells
# [2] = LAP4-GFP expression modulators in yeast, confirmation, cell-based, cherry picks, flow cytometry, mother/daughter gates (AID 2271;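 active = GFP response above 150% of the DMSO control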;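 note: ratio of sample to DMSO plate mean so 100% equals DMSO level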); details: S. cerevisiae LAP4-GFP strain, 3 h, at 10 µM, stronger effect = higher value, 100 means same as DMSO control
# How it was run: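 System – GFP-fusion yeast strain · Amount – 0.2 OD600 cells · Buffer or medium – SC growth medium · Dosing – single test-compound dose, 10 µM final · Schedule – 3 h treatment at 30 °C with rotation · Detection – GFP by flow cytometry · Read-out – per-gate (all, mother, daughter) GFP response vs DMSO · Benchmarks – positive rapamycin (400 ng/mL), negative DMSO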
# [3] = modulators of MEP2-GFP levels in yeast, confirmation, S. cerevisiae, flow cytometry GFP, cherry picks (AID 2272;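 active = GFP response above 150% of the DMSO control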;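 note: ratio of well signal to plate DMSO mean so 100% equals DMSO level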); details: S. cerevisiae MEP2-GFP strain, 3 h, at 10 µM, stronger effect = higher value
# [4] = AGP1-GFP expression modulators, hit retest, confirmation, cell-based, flow cytometry, S. cerevisiae, cherry picks (AID 2273);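 note: median GFP channel fluorescence over the whole cell population gate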; details: S. cerevisiae AGP1-GFP strain, 3 h, at 10 µM
# [5] = modulators of CIT2-GFP expression in yeast, confirmation, S. cerevisiae, GFP fusion, cherry picks, mother/daughter gates (AID 2274); details: S. cerevisiae CIT2-GFP strain, flow cytometry, 3 h, at 10 µM, stronger effect = higher value
# [6] = measured here: daughter cell gate
# [7] = measured here: mother cell gate
# [8] = measured here: daughter cell gate response
# [9] = measured here: mother cell gate response
SMILES,GFP response vs DMSO [1],"GFP response vs DMSO [1, 6]","GFP response vs DMSO [1, 7]",GFP response relative to DMSO [2],"GFP response relative to DMSO [2, 8]","GFP response relative to DMSO [2, 9]",GFP response vs DMSO [3],"GFP response, % of DMSO [4]","GFP response, % of DMSO [5]","GFP response, % of DMSO [5, 6]","GFP response, % of DMSO [5, 7]"
O=C(Nc1cccc(C(F)(F)F)c1)Oc1ccc(Cl)c2cccnc12,98% (inactive),97.6%,98.2%,110% (inactive),108%,111%,103% (inactive),99.3% (inactive),108% (inactive),110%,107%
Cc1ccc(C(C[N+](=O)[O-])Sc2ccc(N)cc2)cc1 (centres undefined),95.6% (inactive),98.4%,94.8%,135% (inactive),133%,140%,109% (inactive),89.6% (inactive),98.3% (inactive),103%,95%
Cc1ccc(/C=N/Nc2ncc(Cl)cc2Cl)s1,86.7% (inactive),62.7%,78.2%,331% (active),202%,317%,115% (inactive),81.8% (inactive),107% (inactive),95.4%,98.5%
CCOc1cc(/C=C2/N=C(c3ccc4c(c3)OCO4)OC2=O)ccc1OC(C)=O,92% (inactive),87.5%,94.2%,95.7% (inactive),95.9%,96.2%,101% (inactive),103% (inactive),97.3% (inactive),95.6%,98.1%
CN(C)c1ccc(N=Cc2nc(-c3ccccc3)oc2OC(=O)c2ccccc2)cc1,98.6% (inactive),100%,98.5%,105% (inactive),103%,105%,115% (inactive),111% (inactive),107% (inactive),103%,107%
CC(C)COC(=O)NCC12C=CC(O1)C1C(=O)N(c3ccc(Cl)cc3)C(=O)C12 (centres undefined),99.6% (inactive),99.5%,98.4%,98.9% (inactive),101%,99.5%,106% (inactive),107% (inactive),101% (inactive),101%,102%
COc1ccc(/C=N/NC(=O)C2(C)NC(C)(C)Cc3ccccc32)cc1 (centres undefined),94.4% (inactive),94.9%,95.3%,96.7% (inactive),97.6%,96.1%,96.2% (inactive),99.7% (inactive),99.7% (inactive),99.1%,98.5%
O=[N+]([O-])c1ccc(Cl)cc1Sc1ccccn1,105% (inactive),108%,104%,94.1% (inactive),96%,91.3%,112% (inactive),102% (inactive),111% (inactive),110%,108%
CCN(CC)S(=O)(=O)c1cccc(C(=O)NCC(c2ccccc2)N(C)C)c1 (centres undefined),99.7% (inactive),102%,98.5%,110% (inactive),111%,106%,106% (inactive),104% (inactive),104% (inactive),106%,98%
CCOC(=O)/C=C1\SCC(=O)N1Cc1nnc(-c2ccccc2Br)o1,96.2% (inactive),97.6%,96.4%,90.2% (inactive),89.6%,90.8%,100% (inactive),100% (inactive),99.7% (inactive),101%,99.7%
CS(=O)(=O)Nc1ccc(C2=NN(S(C)(=O)=O)C(c3ccc4c(c3)OCO4)C2)cc1 (centres undefined),98.6% (inactive),98.4%,99.4%,97.4% (inactive),102%,99.3%,104% (inactive),102% (inactive),103% (inactive),99.7%,103%
CCSC1=NCCN1S(=O)(=O)c1ccc(F)cc1,98.8% (inactive),97.6%,99%,105% (inactive),101%,106%,103% (inactive),101% (inactive),93.4% (inactive),93.7%,92.8%
CN1Cc2sc(NC(=S)NC(=O)c3ccccc3)c(C#N)c2CC1(C)C,99.5% (inactive),99.8%,100%,109% (inactive),104%,111%,133% (inactive),106% (inactive),109% (inactive),109%,110%
Cc1cccc(CSc2cccc3cccnc23)c1,92.3% (inactive),91.3%,92.1%,130% (inactive),125%,132%,97.2% (inactive),89.1% (inactive),88.9% (inactive),90.5%,85.9%
O=C(CCc1ccccc1)NNC(=S)NC(=O)c1ccccc1,106% (inactive),106%,107%,186% (active),180%,185%,116% (inactive),100% (inactive),106% (inactive),113%,100%
Cc1noc2ncnc(Sc3c(Cl)cccc3Cl)c12,101% (inactive),102%,99.8%,94.1% (inactive),94.4%,94%,100% (inactive),88.6% (inactive),105% (inactive),105%,104%
O=C(COC(=O)c1n[nH]c2ccccc12)c1cccc(Br)c1,96.5% (inactive),95.6%,94.8%,101% (inactive),101%,99.5%,101% (inactive),102% (inactive),100% (inactive),95.8%,100%

SMILES,GFP response vs DMSO [1],"GFP response vs DMSO [1, 6]","GFP response vs DMSO [1, 7]",GFP response relative to DMSO [2],"GFP response relative to DMSO [2, 8]","GFP response relative to DMSO [2, 9]",GFP response vs DMSO [3],"GFP response, % of DMSO [4]","GFP response, % of DMSO [5]","GFP response, % of DMSO [5, 6]","GFP response, % of DMSO [5, 7]"
O=C(c1ccc(Cl)cc1)N1CCN(c2cccc3[nH]ccc23)CC1,94.6% (inactive),94.1%,93.1%,108% (inactive),107%,105%,105% (inactive),91.9% (inactive),96.9% (inactive),99.1%,95%
COc1ccc(CC(=O)Oc2ccccc2C)cc1,98% (inactive),99.6%,98.3%,100% (inactive),97.9%,98.5%,102% (inactive),94.3% (inactive),96.4% (inactive),96.4%,95.6%
O=C(Oc1c(Cl)cc(Cl)c2cccnc12)c1cccc([N+](=O)[O-])c1,106% (inactive),92.9%,108%,244% (active),183%,236%,133% (inactive),101% (inactive),134% (inactive),121%,131%
CCn1cc([N+](=O)[O-])c(C(=O)Nc2nc(-c3ccc(C)c(C)c3)c(C)s2)n1,98.8% (inactive),98.6%,99.2%,95.4% (inactive),97.6%,94%,100% (inactive),101% (inactive),99.7% (inactive),99.1%,97.3%
CCC(C(=O)O)n1nc(-c2ccccc2)c2cc(Cl)ccc21 (centres undefined),98.7% (inactive),98.4%,98.2%,98.9% (inactive),96%,99.5%,99.3% (inactive),102% (inactive),101% (inactive),99.3%,102%
C=CCn1cc(/C=C/c2cc[n+](C)cc2)c2ccccc21,102% (inactive),99.6%,103%,108% (inactive),107%,108%,120% (inactive),97.8% (inactive),125% (inactive),119%,127%
CCOc1ccc(C(Nc2cccnc2)c2cc(Cl)c3cccnc3c2O)cc1 (centres undefined),99.6% (inactive),104%,95.6%,164% (active),144%,170%,122% (inactive),93.9% (inactive),101% (inactive),108%,94.9%
Cc1ccc(-c2ccc(/C=N/NC(N)=S)o2)cc1,98.6% (inactive),95%,98.7%,112% (inactive),113%,115%,102% (inactive),91.9% (inactive),97.8% (inactive),94.8%,96.6%
O=C(/C=C/c1ccccc1)C1=C(O)C(=O)N(CCO)C1c1cccc([N+](=O)[O-])c1 (centres undefined),99.8% (inactive),99.3%,100%,97.7% (inactive),101%,97.4%,101% (inactive),103% (inactive),100% (inactive),101%,99.3%
Cc1ccn2c(NC3CCCCC3)c(-c3cccc(-c4cccc(Cl)c4)c3)nc2c1,95% (inactive),92.1%,95.8%,110% (inactive),102%,112%,108% (inactive),92.5% (inactive),93.5% (inactive),98.3%,88.6%
C/C(=N/NC(=O)c1ccc(C(C)(C)C)cc1)c1ccccn1,110% (inactive),107%,101%,231% (active),197%,209%,126% (inactive),90% (inactive),112% (inactive),115%,98.2%
O=C(OCn1ncc(Br)c(Br)c1=O)c1c(F)cccc1F,93.3% (inactive),94%,90.6%,168% (active),153%,175%,98.8% (inactive),116% (inactive),97.2% (inactive),105%,88.8%
CCOc1cc(-c2nc3cc(C)ccn3c2NCC2CCCO2)ccc1O (centres undefined),103% (inactive),105%,101%,88.2% (inactive),91.3%,87.3%,103% (inactive),97.9% (inactive),104% (inactive),108%,104%
O=C1c2ccccc2C(=O)N1OS(=O)(=O)c1ccc(F)cc1,74% (inactive),89.4%,61.9%,127% (inactive),129%,129%,103% (inactive),102% (inactive),121% (inactive),103%,99.7%
Cc1ccc(CS(=O)(=O)c2ncc(Cl)c(C(=O)Nc3nnc(C)s3)n2)cc1,99.6% (inactive),99.8%,98.6%,102% (inactive),104%,104%,101% (inactive),113% (inactive),103% (inactive),99.3%,104%
O=[N+]([O-])/C=C/c1cn(Cc2ccc(F)cc2)c2ccccc12,103% (inactive),104%,102%,113% (inactive),110%,115%,105% (inactive),94.5% (inactive),104% (inactive),105%,101%
Cc1ccc(NN2C(=O)C=C(c3ccc(Cl)cc3)C2=O)cc1,83.9% (inactive),87.1%,74.3%,289% (active),117%,280%,111% (inactive),91.3% (inactive),96.9% (inactive),91.7%,83.1%
